Screening results as filed in PubChem BioAssay.
This is a sample that favours compounds with a hit; in the whole collection about 0.74% have one here.
RGS16-Gao HTS – modulates binding between human RGS16 and Galphao; binding response (% of control), % at 10 µM; bead-based flow cytometry RGS16-Galphao binding, fluorescence; actives lie on both sides; O15492+P09471; AID 1441; actives 0.38% (n = 220,000);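 also: Galphao activated by GDP with aluminum fluoride before binding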
RGS7-Gao reg – modulates binding of RGS7 to human Galphao | P09471 | Multiplexed bead flow cytometry; actives lie on both sides | binding response (% of control), % at 10 µM | actives 0.35% (n = 220,000) | AID 1439; in the data active = binding response below about 49% or above about 150%; inconclusive = no clear call, values can overlap the other calls; inactive = in between;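 also: fluorescent Galphao held in activated GDP-AlF4 state binding bead-coupled RGS7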
Target sequence (P09471 whole entry, looked up): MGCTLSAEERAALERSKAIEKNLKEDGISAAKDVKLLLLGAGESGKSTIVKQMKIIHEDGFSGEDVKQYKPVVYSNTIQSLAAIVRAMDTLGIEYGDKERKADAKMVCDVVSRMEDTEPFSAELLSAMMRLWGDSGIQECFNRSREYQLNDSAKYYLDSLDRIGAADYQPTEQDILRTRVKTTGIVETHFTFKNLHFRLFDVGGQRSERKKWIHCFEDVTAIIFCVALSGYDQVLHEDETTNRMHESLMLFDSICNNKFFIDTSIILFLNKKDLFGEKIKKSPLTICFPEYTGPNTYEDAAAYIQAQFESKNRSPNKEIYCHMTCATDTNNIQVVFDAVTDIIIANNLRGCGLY
Calb biofilm kill – mixtures killing C. albicans biofilm. C. albicans biofilm persisters + clotrimazole, fluorescence viability; primary screen in compound mixtures of four per well. inhibition, % at 7.6 µM. actives 0.02% (n = 120,000). AID 1242;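 active = inhibition above 30.3% in the primary screen of four-compound pools, then above 30% when the compound was retested; inconclusive = passed the primary limit but could not be retested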;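 also: compounds exposed to preformed 24 h biofilms for 48 h; 0% = untreated biofilm control and 100% = clotrimazole plus chlorhexidine kill blank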
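System: C. albicans CAF4-2 wild-type biofilms; Medium: RPMI/MOPS medium, pH 7.0; Reagent: Clotrimazole, 50 µg/mL; Times: biofilm formation 24 h, compound exposure 48 h, 37 °C; Detection: 2-h Alamar Blue fluorescence, 535/590 nm excitation/emission; Evaluation: percent inhibition of biofilm viability.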
RGS8-Gao – human RGS8-Galphao interaction regulation | P09471 | multiplexed bead flow cytometry, RGS8-Galphao binding; actives lie on both sides | response (percent of control binding), % at 10 µM | actives 0.34% (n = 220,000); in the data active = response below about 60% or above about 140%; inactive = in between;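 also: Galphao activated as the GDP aluminium fluoride complex binding bead-coupled RGS8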
RGS4-Gao reg – human RGS4-Galphao interaction regulation | Multiplexed bead flow cytometry, RGS4-Galphao binding; actives lie on both sides | binding response (% of control), % at 10 µM | actives 0.33% (n = 220,000) | AID 1415; in the data active = binding response below about 49% or above about 150%; inactive = in between;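 also: fluorescent Galphao activated with aluminum fluoride binding bead-coupled RGS4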
RGS-Gao – RGS4-Galphao interaction regulator (human); multiplexed bead flow cytometry, RGS–Galpha-o binding; shares compounds with RGS16-Gao HTS; RGS4–Galpha-o binding response, % at 10 µM; actives 99% (n = 1,600);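 also: fluorescently labeled Galpha-o bound to GDP with aluminium fluoride binding biotinylated RGS beads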
Target sequence (P09471 whole entry, looked up): as above
Target sequence (P49798 whole entry, looked up): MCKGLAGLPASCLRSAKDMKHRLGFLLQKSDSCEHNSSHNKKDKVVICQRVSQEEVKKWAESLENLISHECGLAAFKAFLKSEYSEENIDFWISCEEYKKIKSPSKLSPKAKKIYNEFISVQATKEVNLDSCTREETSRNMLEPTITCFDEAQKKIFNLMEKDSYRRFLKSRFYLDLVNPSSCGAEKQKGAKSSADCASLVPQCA
Avidin counter – counter-screen: compounds disrupting biotin binding to avidin beads; shares compounds with RGS16-Gao HTS; streptavidin beads, fluorescein-biotin binding, flow cytometry; inhibition, % at 10 µM; 1,700 tested, under 10 active;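 active = inhibition above 50%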;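 also: median green fluorescence of gated singlet beads compared with DMSO control wells; 0% = DMSO wells and 100% = complete loss of bead fluorescence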
RGS8-Gao confirm – RGS8-Galphao interaction regulation, single point confirmation | shares compounds with RGS16-Gao HTS | bead-based flow cytometry RGS8-Galphao binding, fluorescence; actives lie on both sides | binding response (% of control), % at 10 µM | actives 3% (n = 1,700) | AID 1836; in the data active = binding response below about 72% or above about 130%; inactive = in between;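 also: Galphao activated as GDP AlF4 complex before binding bead RGS8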
RGS7-Gao single – confirmation of regulators of human RGS7-Galphao interaction; response (percent of control binding), % at 10 µM; shares compounds with RGS16-Gao HTS; AID 1837; bead-based flow cytometry RGS7-Galphao binding; actives lie on both sides; actives 7.8% (n = 1,700); in the data active = response below about 75% or above about 130%; inactive = in between;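 also: fluorescent Galphao activated with GDP and aluminum fluoride binding bead-coupled RGS7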
RGS16-Gao single – confirmation of regulators of human RGS16-Galphao interaction; shares compounds with RGS16-Gao HTS; bead-based flow cytometry, RGS16-Galphao binding; actives lie on both sides; response (% of control binding), % at 10 µM; actives 4% (n = 1,700); in the data active = response below about 74% or above about 130%; inactive = in between;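 also: Galphao activated as the GDP aluminium fluoride complex binding bead-coupled RGS16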
RGS4-Gao single – confirmation of regulators of human RGS4-Galphao interaction; shares compounds with RGS16-Gao HTS; RGS4-Galphao binding, multiplexed bead flow cytometry; actives lie on both sides; binding response (% of control), % at 10 µM; actives 4% (n = 1,700); AID 1840; in the data active = binding response below about 74% or above about 130%; inactive = in between
RGS19-Gao conf – confirmation of regulators of human RGS19-Galphao interaction | shares compounds with RGS16-Gao HTS | bead-based flow cytometry RGS19-Galphao binding; actives lie on both sides | response (percent of control binding), % at 10 µM | actives 5% (n = 1,700); in the data active = response below about 50% or above about 160%; inactive = in between;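 also: 100% = no compound control and 0% = blank background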
Numbers without * were called inactive; ? = inconclusive; · = no result given; + = active, no number; [ ] = dose if it differs, or a comment. Unless noted, no rule for the calls is given here.

SMILES	RGS16-Gao HTS	RGS7-Gao reg	Calb biofilm kill	RGS8-Gao	RGS4-Gao reg	Avidin counter	RGS8-Gao confirm	RGS7-Gao single	RGS16-Gao single	RGS4-Gao single	RGS19-Gao conf	others
COc1ccc(NC(=O)CC2SC(=N)N(c3ccccc3)C2=O)c(OC)c1 (stereo not drawn)	-5.4*	4.1*	5.8	8.2*	4.8*	-2.6	98.8	89.5	96.0	95.7	95.7
COc1ccc(NC(=O)CC(=O)Nc2ccc(OC)cc2OC)c(OC)c1	110.3	173.5*[activator]	·	99.4	114.0	-1.0	100.3	101.3	98.9	100.0	103.2	RGS-Gao=114.0*
COc1ccccc1CNC(=O)c1ccc(N2CCOCC2)c([N+](=O)[O-])c1	92.6	100.9	0.3	95.4	98.8	·	·	·	·	·	·
CCN(CC)c1ccc(NC(=O)Nc2cccc(C(C)=O)c2)cc1	-17.1*	-3.4*	·	5.3*	-7.5*	1.1	96.9	93.8	97.2	91.6	95.6
COc1ccc(NC(=O)CC(C)=O)c(OC)c1	99.3	?	11.4	102.0	100.6	·	·	·	·	·	·
Cc1cc(C(=O)Nc2nc3c(C)cccc3s2)c(C)o1	17.5*	79.3	·	68.4	72.3	-1.0	101.3	101.7	101.8	103.6	96.4	RGS-Gao=72.3*
CCOC(=O)C(NC(=O)c1ccccc1)=C(C)C	102.6	101.7	·	104.5	103.2	·	·	·	·	·	·
CC(C)CCN(C(=S)Nc1cccc(F)c1)C1CCN(C(C)C)CC1	101.9	107.5	19.8	104.3	100.8	·	·	·	·	·	·
Cc1cccc(CC2S/C(=N/c3ccccn3)NC2=O)c1 (stereo not drawn)	236.5	113.7	21.5	141.5*[activator]	113.3	-1.3	108.7	105.1	106.3	103.3	108.8	RGS-Gao=113.3*
Cc1ccc(NC(=O)CN(C)S(=O)(=O)c2cccc3cccnc23)cc1	129.6	63.7	·	74.5	99.5	·	·	·	·	·	·
O=C(CCCOc1ccc(Cl)cc1Cl)Nc1ccncc1	·	·	·	·	·	0.1	104.3	95.7	106.1	100.9	99.1
Cc1[nH]c2ccccc2c1/C=N/NC(=S)NC(C)C	117.8	175.6*[activator]	7.4	102.0	124.7	2.2	107.7	258.8*[activator]	148.7*[activator]	184.4*[activator]	230.5*[activator]	RGS-Gao=124.7*
CCn1c(SCC(=O)Nc2cc(C(C)(C)C)nn2-c2ccccc2)nnc1-c1cccs1	91.3	185.4*[activator]	-7.2	95.8	110.1	-0.5	93.6	88.8	95.2	92.5	86.1	RGS-Gao=110.1*
CCCC(=O)NCCCCNC(=O)CCC	73.9	98.7	·	96.2	99.6	·	·	·	·	·	·
CCOC(=O)C1(Cc2ccc(Cl)cc2)CCN(C(=O)CCc2ccncc2)CC1	99.2	96.9	0.7	100.7	99.6	·	·	·	·	·	·
CNC(=S)NC1(C)CCS(=O)(=O)C1 (stereo not drawn)	105.6	?	19.6	103.4	103.0	·	·	·	·	·	·
COC(=O)CCN1CCc2cc(N=Nc3ccc([N+](=O)[O-])cc3)ccc21	93.7	?	2.2	96.0	93.2	·	·	·	·	·	·
CN(C)C(=O)NC(NC(=S)Nc1ccccc1)C(Cl)(Cl)Cl (stereo not drawn)	97.0	85.1	4.6	91.1	95.0	·	·	·	·	·	·
CCN(CC)CC(C)CNC(=O)CC(C(=O)N1CCc2ccccc21)n1ccnc1 (stereo not drawn)	117.0	102.8	·	102.3	106.8	·	·	·	·	·	·
COc1ccc(OC)c(C2=NOC(C(=O)Nc3ccccc3SC)C2)c1 (stereo not drawn)	95.6	98.0	·	94.8	91.1	·	·	·	·	·	·
CC1CCN(c2ccccc2N)CC1	166.8	152.8*[activator]	·	130.9	163.2*[activator]	1.2	91.0	83.2	85.0	87.5	48.4*
Cc1onc(-c2ccccc2)c1NC(=O)N(CCC#N)Cc1cccs1	97.1	?	27.5	95.6	101.2	·	·	·	·	·	·
O=C(Nc1nnc(-c2ccccc2Cl)o1)c1ccco1	·	·	·	·	·	2.0	98.8	103.4	100.5	103.3	93.3
CN(C)S(=O)(=O)c1ccc(Cl)c(NC(=O)COC(=O)c2ccc3c(c2)NC(=O)CS3)c1	99.0	?	21.0	101.5	95.3	·	·	·	·	·	·
CCOc1ccc(C(=O)N[C@H](C(=O)Nc2cccc(S(=O)(=O)N3CCCCC3)c2)C(C)C)cc1	4.6*	88.3	14.0	80.3	89.7	0.7	102.6	99.7	97.5	101.6	93.0	RGS-Gao=89.7*
SMILES	RGS16-Gao HTS	RGS7-Gao reg	Calb biofilm kill	RGS8-Gao	RGS4-Gao reg	Avidin counter	RGS8-Gao confirm	RGS7-Gao single	RGS16-Gao single	RGS4-Gao single	RGS19-Gao conf	others
COc1ccccc1OCc1nc(C#N)c(N2CCCC2)o1	-34.0	13.3*	5.4	16.4*	21.6*	-0.2	98.2	92.1	97.0	95.0	91.3
O=C(CSc1nccc(=O)[nH]1)c1cc2ccccc2o1	93.6	?	21.3	96.7	97.2	·	·	·	·	·	·
O=C(Nc1cccc(F)c1)C1CCN(C(=O)c2ccc(Cl)cc2)CC1	18.0*	83.0	10.4	69.7	74.5	-1.7	99.9	97.9	98.4	97.6	107.9	RGS-Gao=74.5*
CCC(=O)NC1=C(Cl)C(=O)C(NC(=O)CC)=C(Cl)C1=O	8.6*	?	14.8	52.8*	73.0	-1.5	35.1*	54.0*	-3.1*	77.2	-6.5*	RGS-Gao=73.0*
C#CCNC(=O)C1=C[C@@H](C(C)(C)C)C[C@@H](OCc2ccc(CO)cc2)O1	16.8*	21.2*	14.4	21.5*	29.6*	-0.1	99.8	102.8	100.8	100.6	96.8
Cn1nc(C(F)(F)F)c(-c2ccccc2)c1NC(=O)c1ccco1	84.2	?	15.1	92.8	82.4	·	·	·	·	·	·
Cc1ccc(C(=O)NCC(=O)Nc2cccc(C(F)(F)F)c2)cc1	100.5	97.8	23.3	100.2	97.6	·	·	·	·	·	·
O=C1N/C(=N\c2ccccn2)SC1Cc1ccccc1Cl (stereo not drawn)	85.5	?	13.7	91.2	86.6	·	·	·	·	·	·
CCOC(=O)c1c(NC(=O)c2cc(-c3ccc(O)cc3)on2)sc(C(C)=O)c1C	344.1*[activator]	122.3	0.7	109.5	258.5*[activator]	-1.0	105.7	145.2*[activator]	195.8*[activator]	151.7*[activator]	432.9*[activator]
O=C(/C=C/c1ccc(N2CCC(c3ccccc3)=N2)cc1)c1ccccc1	111.3	153.2*[activator]	15.5	97.0	113.5	·	·	·	·	·	·	RGS-Gao=113.5*
COC(=O)C(NC(=O)c1ccccc1)=C(C)C	107.1	110.2	·	100.8	101.2	·	·	·	·	·	·
